Measured values from different studies.
Each line is one published result; the experiments were not run side by side. pIC50: −log10 of the molar value. Converted amounts (≈) assume the structure as drawn.
Organism: Escherichia coli

O=C(Sc1cccccc1=O)c1ccc(C(F)(F)F)cc1  MIC80 (microbial growth; broth dilution; ATCC35218): 66.7 µM (≈ 20.7 µg/mL)
O=S(=O)(Oc1cccc2cccnc12)c1ccccc1  IC50 (microbial growth; broth dilution; ATCC25922): 277 µg/mL
CN1CC(O)=C(C(=O)NC(C(=O)NC2C(=O)N3C2SC(C)(C)C3C(=O)O)c2ccccc2)C1=O (stereo not shown)  inhibition zone (microbial growth; well diffusion; BW25113; 200 µM): 10.5 mm
CC(C)Oc1c(NC(=O)c2ccc(NC(=O)[C@H](CC(N)=O)NC(=O)c3ccc(NC(=O)c4ccc(C#N)cc4)cc3)cc2)ccc(C(=O)N[C@@H]2CONC2=O)c1O  MIC (microbial growth; DSM1116): > 64 µg/mL
COc1cc(C=CC(=O)CC(c2ccc([N+](=O)[O-])cc2)n2ccnc2)ccc1O (stereo not shown)  inhibition zone (microbial growth; disc diffusion; ATCC25922; 250 µg/mL): 7.67 mm
O=C(O)c1cn(C2CC2)c2cc(N3CCNCC3)c(F)cc2c1=O  inhibition zone (microbial growth; SG458; 1000 µg/mL): 28.5 mm
CC(C)Oc1c(NC(=O)c2ccc(NC(=O)[C@H](CC(N)=O)NC(=O)c3ccc(NC(=O)c4ccc(C#N)cc4)cc3)cc2)ccc(C(=O)NC2CCNCC2)c1O  MIC (microbial growth; DSM1116): > 64 µg/mL
CCCCCCCCCCCC(=O)Oc1c(C)c(O)c(C(=O)/C=C/c2ccccc2)c(OC)c1C  MBC (microbial killing; broth dilution; ATCC25922): > 5000 µg/mL
c1cncc(-c2nc3ccccc3[nH]2)c1  MIC (microbial growth; broth dilution; ATCC25922): 64 µg/mL (≈ 328 µM)
N=C(N)c1cccc(OCc2cccc(COc3cccc(C(=N)N)c3)c2)c1  MIC (microbial growth; BW25113): > 200 µg/mL
C=CCn1c(-c2ccc(Cl)cc2)nc2ccccc21  MIC (microbial growth; broth dilution; ATCC25922): 64 µg/mL (≈ 238 µM)
COc1c(N2C[C@@H]3CCCN[C@@H]3C2)c(F)cc2c(=O)c(C(=O)O)cn(C3CC3)c12  MIC90 (microbial growth; ATCC25922): 0.06 µg/mL (≈ 0.149 µM)
Cc1ccc(-n2cc(COc3cccc4cccnc34)nn2)cc1  IC50 (microbial growth; broth dilution; ATCC25922): 176 µg/mL
COc1c(C)c(O)c(C)c(O)c1C(=O)/C=C/c1ccccc1  MBC (microbial killing; broth dilution; ATCC25922): > 5000 µg/mL
Oc1ccc(-c2ccsc2)cc1O  pIC50 (microbial growth; AS19; 10 h): 4.52
CC1(C)S[C@@H]2[C@H](NC(=O)[C@H](N)c3ccc(O)cc3)C(=O)N2[C@H]1C(=O)O  inhibition zone (microbial growth; disc diffusion; ATCC25922; 250 µg/mL): 11.2 mm
N=C(N)c1cccc(OCc2ccc(COc3cccc(C(=N)N)c3)cc2)c1  MIC (microbial growth; broth dilution; W3110): > 200 µg/mL
O=C1C=C(OCc2cn(-c3ccc(Cl)cc3)nn2)C(=O)c2ccccc21  IC50 (microbial growth; broth dilution; ATCC25922): 306 µg/mL
O=C(N[C@H](CO)[C@H](O)c1ccc([N+](=O)[O-])cc1)C(Cl)Cl  MIC90 (microbial growth; ATCC25922): 0.98 µg/mL (≈ 3.03 µM)
CCCCS(=O)(=O)Oc1cc(C(C)C)ccc1C  IC50 (microbial growth; broth dilution; ATCC25922): 156 µg/mL
O=C(Sc1cccccc1=O)c1ccccc1C(F)(F)F  MIC80 (microbial growth; broth dilution; ATCC35218): 19.8 µM (≈ 6.14 µg/mL)
Fc1ccc(-n2cc(COc3cccc4cccnc34)nn2)cc1  IC50 (microbial growth; broth dilution; ATCC25922): 405 µg/mL
O=[N+]([O-])c1ccc(-c2nc3ccccc3[nH]2)cc1  MIC (microbial growth; broth dilution; ATCC25922): 128 µg/mL (≈ 535 µM)
O=[N+]([O-])c1ccc(S(=O)(=O)Oc2cccc3cccnc23)cc1  IC50 (microbial growth; broth dilution; ATCC25922): 215 µg/mL
N=C(N)c1ccccc1OCc1ccccc1COc1ccccc1C(=N)N  MIC (microbial growth; BW25113): > 200 µg/mL
